From PubChem
NPY Y2 blocker: NPY-Y2 (human) receptor antagonism; P49146; NPY-Y2 expressing cells, antagonist mode; inhibition, % at 2.7 µM; 140,000 compounds, 0.99% hits; AID 793; in the data active = inhibition above about 17%;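 also: 0% = vehicle with agonist challenge and 100% = reference antagonist with challenge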
NPY-Y2 PAM-ag: potentiators or agonists of human neuropeptide Y receptor Y2; P49146; cells expressing NPY-Y2, potentiator/agonist read-out; activation, % at 3.6 µM; 220,000 compounds, 0.45% hits; in the data active = activation above about 27%;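 also: cells stimulated with NPY near EC25 plus isoproterenol at EC100; 0% = vehicle plus submaximal agonist and 100% = vehicle plus saturating agonist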
NPY1 pot ag: potentiates or activates human NPY-Y1 receptor; AID 1304; NPY-Y1 expressing cells, potentiator/agonist activation; activation, % at 3.6 µM; P25929; 220,000 compounds, 0.37% hits; in the data active = activation above about 33%, passing the limit was not always enough;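 also: cells stimulated with NPY at EC10 then isoproterenol at EC100; 0% = low agonist plus stimulus and 100% = saturating agonist plus stimulus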
Target sequence (P25929 whole entry, looked up): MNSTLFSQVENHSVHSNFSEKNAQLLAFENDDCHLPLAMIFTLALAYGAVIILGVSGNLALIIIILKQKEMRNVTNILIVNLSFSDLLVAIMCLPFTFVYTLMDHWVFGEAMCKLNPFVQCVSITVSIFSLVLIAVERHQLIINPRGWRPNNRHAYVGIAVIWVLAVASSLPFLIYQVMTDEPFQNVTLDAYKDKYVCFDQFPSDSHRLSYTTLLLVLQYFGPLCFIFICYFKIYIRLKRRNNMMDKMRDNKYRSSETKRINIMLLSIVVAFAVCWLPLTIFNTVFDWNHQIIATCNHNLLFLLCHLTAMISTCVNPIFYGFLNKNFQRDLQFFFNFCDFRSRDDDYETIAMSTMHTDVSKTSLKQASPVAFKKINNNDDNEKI
NPY Y1 blocker: blocks the human neuropeptide Y Y1 receptor | HEK293-CNG Y1 cells, membrane potential fluorescence; NPY at EC95, then isoproterenol | inhibition, % at 3.6 µM | 200,000 compounds, 1% hits | P25929;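 active = inhibition above the campaign mean inhibition of all tested compounds plus 3 SD, cut at about 20% in these data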;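 also: 0% = DMSO wells given NPY plus isoproterenol and 100% = isoproterenol alone without NPY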
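Material: HEK293 cells with Y1 receptor plus CNG channel; times: compound incubation 1 h at room temperature, readout 45 min post-stimulation; signal: fluorescence, membrane potential probe; read-out basis: fluorescence ratio normalized to % inhibition between controls; benchmarks: full-block control isoproterenol-only wells, zero-block control NPY plus isoproterenol wells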
Numbers without * were called inactive; . = no result given. In the library only some 1.8% were active in any assay of this set; here they are far more common.

SMILES	NPY Y2 blocker	NPY-Y2 PAM-ag	NPY1 pot ag	NPY Y1 blocker
O=C(CCC1CC(=O)Nc2ccccc21)NCc1ccccc1 (configuration not stated)	2.5	10.5	-6.6	9.9
CCc1cccc(CC)c1NC(=O)CSc1nnc(CCC(=O)O)c(=O)[nH]1	.	8.7	16.7	-0.6
Cc1ccn2cc(C34CC5CC(CC(C5)C3)C4)nc2c1	.	-10.0	8.9	4.1
COc1cc(OC)c(N(C)S(=O)(=O)c2cccc(C(=O)Nc3nnc(C4CC4)s3)c2)cc1Cl	.	56.2*	70.8*	.
OCCNc1ncnc2c1c(-c1ccccc1)c(-c1ccccc1)n2Cc1ccco1	12.7	-3.5	1.3	3.3
COC(=O)CN1C(=S)N(Cc2ccccc2)C(=O)C1CC(=O)Nc1ccc(Br)cc1 (configuration not stated)	-7.3	34.6*	44.2*	-11.9
CCCSC(=O)N(CC)CC(=O)Nc1c(CC)cccc1CC	19.8*	-23.7	-22.9	18.5
COc1ccc(N(CC(=O)NC2CCCCC2)C(=O)CNC(=O)c2ccco2)cc1	.	-1.6	12.7	4.0
NNC(=O)CNC(c1ccccc1)c1cc(Br)ccc1NC(=O)c1cccc(Cl)c1 (configuration not stated)	-0.7	-3.1	-0.4	-1.5
COc1ccc(CCNC(=O)c2ccc(NS(=O)(=O)c3c(C)noc3C)cc2)cc1OC	-1.5	-8.0	-3.1	8.7
Cc1c(O)c(CN(C)C)cc2c1oc(=O)c1ccccc12	.	50.9*	84.0*	.
CN1CCN(CCCCC(=O)c2ccccc2)CC1	2.3	-10.0	6.3	3.7
COc1ccc(-c2cc(C(F)(F)F)nc(SCC(=O)Nc3cc(C)on3)n2)cc1OC	22.4*	8.6	-2.5	6.7
CCn1c(SCC(=O)N2CCN(c3cccc(Cl)c3)CC2)nc2ccccc2c1=O	23.9*	-8.9	-34.7	23.9*
CCS(=O)(=O)N1Cc2ccccc2CC1C(=O)Nc1nc2ccc(C)cc2s1 (configuration not stated)	-4.4	30.8*	46.2*	-8.9
O=C(/C=C/c1ncc(C(F)(F)F)cc1Cl)OCc1ccccc1	5.1	-1.9	-16.2	3.1
Nc1nc(-c2ccccc2)nc2sc3c(c12)CCCC3	4.5	-10.3	-22.1	-1.9
CC(C)C(=O)Nc1ccc(C(=O)Nc2ccc(Br)cc2F)cc1	.	8.1	-9.6	-4.8
O=C(CSCc1nc2ccccc2[nH]1)N1CCN(c2ccc(F)cc2)CC1	-2.0	12.7	-3.9	-6.3
COc1ccc(N2CCN(C(CNS(C)(=O)=O)c3ccco3)CC2)cc1 (configuration not stated)	.	8.9	-1.1	1.7
CCC(C)(C)NC(=O)C(c1cccn1C)N(Cc1ccc(OC)cc1)C(=O)Cn1nnc2ccccc21 (configuration not stated)	52.7*	-81.2	-158.9	52.0*
O=C(CN1CCC(C(=O)c2cccc(Cl)c2)CC1)Nc1cccc(C(=O)O)c1	.	1.2	8.4	-0.6
CCCCN(CC(=O)Nc1c(C)cccc1CC)C(=O)SCC	30.7*	-12.9	-16.5	21.5*
CCOC(=O)C1=C(C)N(C)C(C)=C(C(=O)OCC)C1c1ccc(C(=O)OC)cc1	24.8*	-13.3	-15.1	35.1*
O=C(O)/C=C/C(=O)Nc1ccc(Oc2ccccc2)cc1	.	-14.8	16.7	.
SMILES	NPY Y2 blocker	NPY-Y2 PAM-ag	NPY1 pot ag	NPY Y1 blocker
O=C(Nc1cccc(Cl)c1N1CCCC1)c1ccc(Br)o1	33.0*	-31.9	-79.4	33.0*
CC(=O)n1cc(N(C(=O)CCl)c2ccc(Cl)cc2)c2ccccc21	.	50.5*	66.3*	.
Nc1ccc2nc(SCC(=O)N3CCOCC3)sc2c1	.	-3.2	-1.9	2.4
C/C=C/Cn1c(SCc2ccc(Cl)cc2)nc2c1c(=O)[nH]c(=O)n2C	4.2	-75.4	-89.8	17.4
COc1ccc(N2CCN(C(=O)CCCSc3nc4ccccc4[nH]3)CC2)cc1	2.2	12.4	-0.9	3.2
CCOC(=O)c1ccc(Oc2nc(OC)cc(OC)n2)cc1	.	-3.2	-17.1	2.6
COc1cc(/C=N/c2oc(-c3ccccc3)cc2C#N)ccc1O	1.9	-6.6	2.8	1.4
CCC1=NN(C(=O)c2cccnc2)C(O)(C(F)(F)F)C1 (configuration not stated)	-0.7	5.4	-3.8	7.0
CCOC(=O)CSc1nc2ccc(N)cc2s1	2.3	34.2*	55.8*	-8.2
COc1ccc(O[C@H]2C=C[C@@H](c3ccccc3)O[C@@H]2CO/N=C(\C)CCN2CCCCc3nc(C)c(C)cc32)cc1	21.4*	-8.5	-29.6	21.8*
COC(=O)CSc1nc2ccc(NC(C)=O)cc2s1	2.5	61.7*	67.8*	-7.7
S=C(Nc1ccc(Cl)cc1)NN1CCOCC1	-1.2	-5.6	-0.1	1.9
O=C(COc1ccc2ccccc2c1CN1CCOCC1)N1CCc2ccccc21	27.6*	26.4	16.1	21.8*
C/C(=N\Nc1ccc([N+](=O)[O-])cc1)c1ccc(C#N)cc1	.	13.6	20.5	.
COc1ccc(/C=N/NC(=O)C(Cc2c[nH]c3ccccc23)NC(=O)OCC(C)C)cc1[N+](=O)[O-] (configuration not stated)	33.4*	-26.5	-66.0	35.2*
O=C1CC(c2ccccc2F)C2=C(COC2=O)N1 (configuration not stated)	.	-7.8	4.9	0.3
COc1cc(CNCc2c[nH]c3ccccc23)cc(OC)c1	.	-8.2	-1.8	1.2
Cc1cccc(C(=O)NN2S(=O)(=O)c3ccccc3S2(=O)=O)c1	.	6.7	8.3	0.7
COc1ccc(NS(=O)(=O)c2cc(OC)ccc2NC(=O)c2cc(C)oc2C)cc1	5.0	23.8	24.5	20.4*
CCCn1c(=N)n(CC(O)COc2cccc(C)c2)c2ccccc21 (configuration not stated)	41.6*	-32.9	-24.8	25.5*
CCOC(=O)c1cnc2ccc(OCC)cc2c1N1CCN(c2ccccc2)CC1	17.4*	-28.5	-36.2	29.3*
N=c1c2c(-c3ccccc3)c(-c3ccccc3)n(Cc3ccco3)c2ncn1CCCn1ccnc1	41.4*	-20.4	-149.5	57.2*
CCCSC1=C(C#N)C2(CCCCC2)C(C#N)=C(N)N1	.	31.9*	53.5*	-12.9
CCCN(CC(=O)Nc1c(C)cccc1CC)C(=O)SCC	18.1*	-3.3	-26.5	19.4
O=S(=O)(c1ccc(F)cc1)N1CCC(N2CCN(c3ccccc3)CC2)CC1	1.0	14.2	10.1	-5.8
CCOC(=O)CN1CCS(=O)(=O)CC1	.	2.8	14.2	-4.7
COC(=O)CNC(c1ccccc1)c1cc(Cl)ccc1NC(=O)c1cccc(Cl)c1 (configuration not stated)	27.6*	-23.6	-33.5	33.9*
COCCCn1c(=N)c(C(=O)NC2CCCCC2)cc2c(=O)n3ccccc3nc21	19.9*	13.9	-10.7	14.9
O=S(=O)(Nc1ccc(N=Nc2ccc(O)c3ccccc23)cc1)c1ccccc1	-8.2	61.9*	73.0*	-13.0
